Results from different studies.
Action: inhibitor
BCHE: Cholinesterase (BCHE, Equus caballus, UniProt P81908)

SMILES | target | test | system | IC50
COc1cc(/C=C/C(=O)NC2CCN(Cc3ccccc3)CC2)ccc1OC(=O)N1CCCC1 | BCHE | enzyme activity, Ellman | – | 3.4 µM
CC(C)(C)OC(=O)NC1CCCN(C(=O)C=Cc2ccccc2)C1 (stereo not shown) | BCHE | enzyme activity, Ellman | – | 43.7 µM
O=C(O)C(/C=C/c1c(Cl)cccc1Cl)=N\Nc1nc(-c2ccc(Br)cc2)cs1 | BCHE | enzyme activity | – | 8.47 µM
O=C(N1CCC2(CC1)C[C@H](CN1CCCCS1(=O)=O)CCO2)C1(c2ccccc2)CCCC1 | DHX58 (Homo sapiens, UniProt Q96C10) | ATPase activity | – | > 50 µM
CC(C)(C)OC(=O)NC1CCCN(C(=O)/C=C/c2cccc([N+](=O)[O-])c2)C1 (stereo not shown) | BCHE | enzyme activity, Ellman | – | > 50 µM
CN1CC[C@@]2(C)c3cc(OC(=O)Nc4ccccc4)ccc3N(C)[C@@H]12 | Aldehyde dehydrogenase, dimeric NADP-preferring (ALDH3A1, Homo sapiens, UniProt P30838) | enzyme activity, fluorescence | – | < 10 µM
O=C(O)C(/C=C/c1c(Cl)cccc1Cl)=N\Nc1nc(-c2ccc(F)cc2)cs1 | BCHE | enzyme activity | – | 4.04 µM
CCN(C)C(=O)Oc1ccc(CCC(=O)N(CC)Cc2ccccc2)cc1OC | BCHE | enzyme activity, Ellman | – | 12.7 µM
CC(C)(C)OC(=O)NC1CCCN(C(=O)/C=C/c2cccc(F)c2)C1 (stereo not shown) | BCHE | enzyme activity, Ellman | – | 15.3 µM
COc1cc(/C=C/C(=O)NC2CCN(Cc3ccccc3)CC2)ccc1OC(=O)N(C)C | BCHE | enzyme activity, Ellman | – | 9.6 µM
O=C(O)C(/C=C/c1c(Cl)cccc1Cl)=N\Nc1nc(-c2ccc(Cl)cc2)cs1 | BCHE | enzyme activity | – | 7.36 µM
CC(=O)c1c(C)c2cnc(Nc3ccc(C4CCN(CCS(C)(=O)=O)CC4)cn3)nc2n(C2CCCC2)c1=O | Cytochrome P450 2B6 (CYP2B6, Homo sapiens, UniProt P20813) | enzyme activity | human, liver microsomes | > 10 µM
CCN(CC)C(=O)Oc1ccc(/C=C/C(=O)NC2CCN(Cc3ccccc3)CC2)cc1 | BCHE | enzyme activity, Ellman | – | 15.2 µM
COc1ccc(OC)c(/C=C/C(=O)N2CCCC(NC(=O)OC(C)(C)C)C2)c1 (stereo not shown) | BCHE | enzyme activity, Ellman | – | > 50 µM
CN(C)C(=O)Oc1ccc(/C=C/C(=O)NC2CCN(Cc3ccccc3)CC2)cc1 | BCHE | enzyme activity, Ellman | – | 11.5 µM
CC(C)(C)OC(=O)NC1CCCN(C(=O)/C=C/c2ccc(Br)cc2)C1 (stereo not shown) | BCHE | enzyme activity, Ellman | – | 38.1 µM
